Measurements: ChEMBL document CHEMBL5715941, “AZD1152, a selective inhibitor of Aurora B kinase, inhibits human tumor xenograft growth by inducing apoptosis” (Clin Cancer Res, 2007)
Calls of active or inactive are those of the source. No cut-off for these calls is given here.

Columns and labels:
HCT-116 = assay: Antitumor activity against human HCT-116 cells xenografted in immunodeficient Swiss athymic mouse assessed as inhibition of tumor volume at 150 mg/kg/day, sc for 48 hrs on days 11 to 13 and measured on day 25 relative to control; assay type: functional; settings: HCT-116, 360 h, time 15 day
Procedure, shortened: (§1)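 Male Swiss athymic nude mice, 8-12 wk; tumor cells (1×10^6-1×10^7, 50:50 Matrigel) implanted s.c. on flank. Randomized (n = 8-11) at 0.2-0.5 cm3. AZD1152 in Tris buffer pH 9, or vehicle (0.3 mol/L Tris), by 48-h s.c. osmotic mini-pump infusion (two 24-h pumps in sequence). Caliper volumes up to 3×/week; growth inhibition from change in control vs treated volume; one-tailed t test.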

Calu-6 [1] = assay: Antitumor activity against human Calu-6 cells xenografted in immunodeficient Swiss athymic mouse assessed as inhibition of tumor volume at 150 mg/kg/day, sc for 48 hrs on days 20 to 22 and measured on day 41 relative to control; assay type: functional; settings: Calu-6, 528 h, time 22 day; procedure, shortened: as §1
SW-620 [2] = assay: Antitumor activity against human SW620 cells xenografted in immunodeficient Swiss athymic mouse assessed as inhibition of tumor volume at 25 mg/kg/day, ip for 4 days on days 6 to 9 and measured on day 24 relative to control; assay type: functional; settings: SW-620, 456 h, time 19 day
Procedure, shortened: (§2)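 Male Swiss nude mice bearing s.c. flank SW620 xenografts (cells in Matrigel), randomized (n = 8-11) at 0.2-0.3 cm3. AZD1152 in Tris buffer pH 9, or vehicle, given as a once-daily i.v. or i.p. bolus. Caliper volumes up to 3×/week; inhibition from change in control vs treated volume; one-tailed t test.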

SW-620 [3] = assay: Antitumor activity against human SW620 cells xenografted in immunodeficient Swiss athymic mouse assessed as maximum inhibition of tumor volume at 25 mg/kg/day, ip for 4 days on days 6 to 9 and measured on day 13 relative to control; assay type: functional; settings: SW-620, 192 h, time 8 day; procedure, shortened: as §2
SW-620 [4] = assay: Antitumor activity against human SW620 cells xenografted in nude athymic rat assessed as atrophy in bone marrow at 25 mg/kg/day, iv for 4 consecutive days and measured on 5 day by H&E staining based immunohistochemistry analysis; assay type: functional, organism-based
Procedure, shortened: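 Nude rats bearing SW620 tumors were dosed i.v. with AZD1152 at 25 mg/kg/d or with vehicle on days 1-4. Subgroups (n = 3) were killed at set days. Tumor and bone marrow sections were H&E-stained and examined histologically.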

COLO 205 [5] = assay: Antitumor activity against human COLO 205 cells xenografted in immunodeficient Swiss athymic mouse assessed as inhibition of tumor volume at 150 mg/kg/day, sc for 48 hrs on days 5 to 7 and measured on day 21 relative to control; assay type: functional; settings: COLO 205, 408 h, time 17 day; procedure, shortened: as §1
SW-620 [6] = assay: Antitumor activity against human SW620 cells xenografted in Swiss nude mouse assessed as increase in large multinucleated cells at 70 mg/kg/day, sc over 48 hrs by H&E staining method; assay type: functional, organism-based
Procedure, shortened: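 Male nude mice bearing SW620 tumors (n = 4/group) had 48-h s.c. mini-pump infusion of AZD1152 (70 mg/kg/d) or vehicle. Excised tumor sections were stained with H&E, or immunostained for PhH3 Ser10 with rabbit polyclonal antibody, HRP-polymer detection and hematoxylin counterstain.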

SW-620 [7] = assay: Antitumor activity against human SW620 cells xenografted in Swiss nude mouse assessed as inhibition in PhH3 level at 0.5 mg/kg/day, sc measured over 48 hrs by flow cytometry analysis relative to control; assay type: functional
Procedure, shortened: (§3)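 Male nude mice with palpable s.c. SW620 tumors (n = 4/group) received AZD1152 (0.5-150 mg/kg/d) or vehicle by constant 48-h s.c. mini-pump infusion. Tumors were then excised, fixed and disaggregated. Flow cytometry with propidium iodide gave DNA content (2N, 4N, >4N), and rabbit anti-PhH3 with fluorescein anti-rabbit IgG gave PhH3-positive cells (%).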

A549 [8] = assay: Antitumor activity against human A549 cells xenografted in immunodeficient Swiss athymic mouse assessed as maximum inhibition of tumor volume at 25 mg/kg/day, sc for 48 hrs on days 13 to 15 and measured on day 15 relative to control; assay type: functional; settings: A549, 72 h, time 3 day; procedure, shortened: as §1
A549 [9] = assay: Antitumor activity against human A549 cells xenografted in immunodeficient Swiss athymic mouse assessed as inhibition of tumor volume at 150 mg/kg/day, sc for 48 hrs on days 13 to 15 and measured on day 29 relative to control; assay type: functional; settings: A549, 408 h, time 17 day; procedure, shortened: as §1
SW-620 [10] = assay: Antitumor activity against human SW620 cells xenografted in immunodeficient Swiss athymic mouse assessed as maximum inhibition of tumor volume at 150 mg/kg/day, sc for 48 hrs on days 7 to 9 and measured on day 23 relative to control; assay type: functional; settings: SW-620, 408 h, time 17 day; procedure, shortened: as §1
SW-620 [11] = assay: Induction of polyploidy in human SW620 cells at 300 nmol/L incubated for 48 hrs by flow cytometry analysis; assay type: functional, cell-based
Procedure, shortened: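 SW620 cells were grown in L-15 with 10% heat-inactivated FCS at 37°C without CO2. They were exposed to AZD1152-HQPA for 0, 24 or 48 h, fixed in 70% ethanol at −20°C overnight, stained with propidium iodide (10 µg/mL) plus RNase (100 µg/mL), and DNA content was read by flow cytometry.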

A549 [12] = assay: Antitumor activity against human A549 cells xenografted in immunodeficient Swiss athymic mouse assessed as inhibition of tumor volume at 25 mg/kg/day, sc for 48 hrs on days 13 to 15 and measured on day 29 relative to control; assay type: functional; settings: A549, 408 h, time 17 day; procedure, shortened: as §1
SW-620 [13] = assay: Antitumor activity against human SW620 cells xenografted in immunodeficient Swiss athymic mouse assessed as maximum inhibition of tumor volume at 25 mg/kg/day, sc for 48 hrs on days 7 to 9 and measured on day 14 relative to control; assay type: functional; settings: SW-620, 192 h, time 8 day; procedure, shortened: as §1
SW-620 [14] = assay: Antitumor activity against human SW620 cells xenografted in immunodeficient Swiss athymic mouse assessed as inhibition of tumor volume at 10 mg/kg/day, sc for 48 hrs on days 7 to 9 and measured on day 23 relative to control; assay type: functional; settings: SW-620, 408 h, time 17 day; procedure, shortened: as §1
Calu-6 [15] = assay: Antitumor activity against human Calu-6 cells xenografted in immunodeficient Swiss athymic mouse assessed as maximum inhibition of tumor volume at 150 mg/kg/day, sc for 48 hrs on days 20 to 22 and measured on day 29 relative to control; assay type: functional; settings: Calu-6, 240 h, time 10 day; procedure, shortened: as §1
COLO 205 [16] = assay: Antitumor activity against human COLO 205 cells xenografted in immunodeficient Swiss athymic mouse assessed as maximum inhibition of tumor volume at 150 mg/kg/day, sc for 48 hrs on days 5 to 7 and measured on day 18 relative to control; assay type: functional; settings: COLO 205, 336 h, time 14 day; procedure, shortened: as §1
SW-620 [17] = assay: Antitumor activity against human SW620 cells xenografted in Swiss nude mouse assessed as accumulation in proportion of 4N DNA content at 70 mg/kg/day, sc over 48 hrs by flow cytometry analysis relative to control; assay type: functional; procedure, shortened: as §3
SW-620 [18] = assay: Antitumor activity against human SW620 cells xenografted in nude athymic rat assessed as suppression in PhH3 at 25 mg/kg/day, iv for 4 consecutive days and measured during dosing period (days 1 to 4) by flow cytometry analysis relative to control; settings: time 1 to 4 day

## CCN(CCCOc1ccc2c(Nc3cc(CC(=O)Nc4cccc(F)c4)[nH]n3)ncnc2c1)CCOP(=O)(O)O [BARASERTIB]
HCT-116
  inhibition in vivo at 150 mg/kg/day: 74%
Calu-6 [1]
  inhibition in vivo at 150 mg/kg/day: 55%
SW-620 [2]
  inhibition in vivo at 25 mg/kg/day: 54%
SW-620 [3]
  inhibition in vivo at 25 mg/kg/day: 65%
SW-620 [4]
  Activity: Active
COLO 205 [5]
  inhibition in vivo at 150 mg/kg/day: 94%
SW-620 [6]
  Activity: Active
SW-620 [7]
  inhibition in vivo at 0.5 mg/kg/day: 52%
A549 [8]
  inhibition in vivo at 25 mg/kg/day: 74%
A549 [9]
  inhibition in vivo at 150 mg/kg/day: 69%
SW-620 [10]
  inhibition in vivo at 150 mg/kg/day: 87%
SW-620 [11]
  Activity: Active
A549 [12]
  inhibition in vivo at 25 mg/kg/day: 36%
SW-620 [13]
  inhibition in vivo at 25 mg/kg/day: 65%
SW-620 [14]
  inhibition in vivo at 10 mg/kg/day: 28%
Calu-6 [15]
  inhibition in vivo at 150 mg/kg/day: 67%
COLO 205 [16]
  inhibition in vivo at 150 mg/kg/day: > 100%
SW-620 [17]
  Activity: 56%
SW-620 [18]
  Activity: ~40%
